Results: paper PMC3064895 (Cancer Chemotherapy and Pharmacology, 2010)
Where “and” joins values, the source holds several entries; their conditions need not be identical. Equal entries are not always repeated. Entries after “also recorded” stand apart in the source; their conditions may differ. Where two headings read alike, the source gives them in different places.

Key:
[1] = Supine blood pressure and heart rate; format: in vivo, patients with advanced cancer; settings: for Mean increase from baseline in diastolic BP, individual patient / Mean increase from baseline in systolic BP, individual patient: patient with confirmed PR
[2] = Plasma pharmacokinetics at steady state of sorafenib; format: in vivo, patients with advanced cancer; settings: for AUC / Cmax: geometric mean (% CV); for AUC: AUC(0–12), n = 14; for Cmax: C max
[3] = Safety: adverse events by NCI-CTCAE v3.0; format: in vivo, patients with advanced cancer
Method in brief: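 Patients with advanced cancer took the oral kinase inhibitor at 400 mg bid, continuously, in 28-day cycles. Safety, including laboratory tests, was checked at screening, at baseline and on day 1 of each cycle. Treatment-emergent AEs were graded by NCI-CTCAE v3.0 for incidence, severity, seriousness and drug relationship, and summarized descriptively for all patients with ≥1 dose.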

Efficacy: tumor response = format: in vivo, patients with advanced cancer
Method in brief: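 Adults with advanced cancer took the oral multitargeted kinase inhibitor at 400 mg bid, continuously, in 28-day cycles until progression or intolerance. Tumors were measured at screening and every 2 cycles and assessed locally by RECIST. Patients with ≥1 dose were included; patients were evaluable if radiologically re-evaluated or if they stopped for death or progression before re-evaluation. Descriptive statistics were used, with Kaplan–Meier for PFS.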

[4] = cited from earlier work; for Incidence of treatment-emergent cardiac ischemia/infarction AEs: final safety analysis
[5] = observational study by Schmidinger et al.; cited from earlier work
[6] = over 12-h period, Day 1 of cycle 5
[7] = human, plasma, oral, 400 mg, plasma, Day 1 of cycle 2, sorafenib 400 mg bid
[8] = human, plasma, oral, 400 mg, plasma, Day 1 of cycle 5, sorafenib 400 mg bid
[9] = plasma, Day 1 of cycle 2, sorafenib 400 mg bid
[10] = plasma, Day 1 of cycle 5, sorafenib 400 mg bid
[11] = retrospective analysis of 18 studies of sorafenib monotherapy

Structure (SMILES): CNC(=O)c1cc(Oc2ccc(NC(=O)Nc3ccc(Cl)c(C(F)(F)F)c3)cc2)ccn1 [sorafenib]
- Mean (SD) maximal change from baseline in supine diastolic BP [1, 6]: 22.0 (11.2) mm Hg
- Mean (SD) maximal change from baseline in supine systolic BP [1, 6]: 24.8 (14.4) mm Hg
- Mean (SD) maximal change from baseline in supine HR ([1]; over 12-h period, Day 1 of cycle 5, listed as Sorafenib): 8.3 (6.8) bpm
- Mean increase from baseline in diastolic BP, individual patient ([1]; after 1 cycle): 31.0 mm Hg
- Mean increase from baseline in systolic BP, individual patient ([1]; after 1 cycle): 44.5 mm Hg
- Mean increase from baseline in diastolic BP, individual patient ([1]; after 4 cycles): 40.8 mm Hg
- Mean increase from baseline in systolic BP, individual patient ([1]; after 4 cycles): 29.3 mm Hg
- Tmax ([2]; human, plasma, oral, 400 mg): 2 h
- AUC [2, 7]: 42800 ng·h/mL
- AUC [2, 8]: 36000 ng·h/mL
- Cmax [2, 7]: 5400 ng/mL
- Cmax [2, 8]: 4300 ng/mL
- AUCnorm, geometric mean (% CV) [2, 9]: 7.5 (48.4) kg h/L
- C max,norm, geometric mean (% CV) [2, 9]: 1.0 (64.9) kg/L
- C trough, geometric mean (% CV) [2, 9]: 4.1 (73.6) mg/L
- C trough,norm, geometric mean (% CV) [2, 9]: 0.7 (85.4) kg/L
- AUCnorm, geometric mean (% CV) [2, 10]: 6.3 (69.8) kg h/L
- C max,norm, geometric mean (% CV) [2, 10]: 0.8 (72.5) kg/L
- C trough, geometric mean (% CV) [2, 10]: 3.2 (73.8) mg/L
- C trough,norm, geometric mean (% CV) [2, 10]: 0.6 (83.8) kg/L
- t max, median (range) [2, 10]: 2.00 (0–8.05) h
- Relationship between PK parameters (AUC(0–12), C max) and cardiovascular safety parameters (QT/QTc, LVEF, BP, HR) ([2]; sorafenib and its main metabolites, any time point, data not shown): No correlation; also recorded: No relationship was observed
- Alopecia, drug-related, Grade ≥3 ([3]; N = 53): 0 (0) n (%)
- Alopecia, drug-related, all grades ([3]; N = 53): 13 (25) n (%)
- Dermal change, drug-related, Grade ≥3 ([3]; N = 53): 0 (0) n (%)
- Dermal change, drug-related, all grades ([3]; N = 53): 6 (11) n (%)
- Dermatology—other, drug-related, Grade ≥3 ([3]; N = 53): 1 (2) n (%)
- Dermatology—other, drug-related, all grades ([3]; N = 53): 7 (13) n (%)
- Diarrhea, drug-related, Grade ≥3 ([3]; N = 53): 1 (2) n (%)
- Diarrhea, drug-related, all grades ([3]; N = 53): 15 (28) n (%)
- Fatigue, drug-related, Grade ≥3 ([3]; N = 53): 1 (2) n (%)
- Fatigue, drug-related, all grades ([3]; N = 53): 8 (15) n (%)
- Hand-foot skin reaction, drug-related, Grade ≥3 ([3]; N = 53): 6 (11) n (%)
- Hand-foot skin reaction, drug-related, all grades ([3]; N = 53): 16 (30) n (%)
- Hypertension, drug-related, Grade ≥3 ([3]; N = 53): 1 (2) n (%)
- Hypertension, drug-related, all grades ([3]; N = 53): 6 (11) n (%)
- Mucositis, drug-related, Grade ≥3 ([3]; N = 53): 1 (2) n (%)
- Mucositis, drug-related, all grades ([3]; N = 53): 8 (15) n (%)
- Nausea, drug-related, Grade ≥3 ([3]; N = 53): 0 (0) n (%)
- Nausea, drug-related, all grades ([3]; N = 53): 7 (13) n (%)
- Pain, extremity—limb, drug-related, Grade ≥3 ([3]; N = 53): 0 (0) n (%)
- Pain, extremity—limb, drug-related, all grades ([3]; N = 53): 12 (23) n (%)
- Patients discontinued from the study because of AEs ([3]; N = 53): Seven
- Patients with dose reductions ([3]; N = 53): 43.4%
- Patients with dose reductions because of treatment-emergent AEs ([3]; N = 53): 32.1%
- Patients with drug-related treatment-emergent serious AEs ([3]; N = 53): 4%
- Patients with treatment interruptions ([3]; N = 53): 75.5%
- Patients with treatment interruptions because of treatment-emergent AEs ([3]; N = 53): 43.4%
- Rash/desquamation, drug-related, Grade ≥3 ([3]; N = 53): 3 (6) n (%)
- Rash/desquamation, drug-related, all grades ([3]; N = 53): 20 (38) n (%)
- Sensory neuropathy, drug-related, Grade ≥3 ([3]; N = 53): 0 (0) n (%)
- Sensory neuropathy, drug-related, all grades ([3]; N = 53): 7 (13) n (%)
- Any drug-related adverse event, Grade ≥3 ([3]; N = 53, sorafenib 400 mg bid): 16 n (%) and 16 (30) n (%)
- Any drug-related adverse event, all grades ([3]; N = 53, sorafenib 400 mg bid): 43 n (%) and 43 (81) n (%)
- Deaths during the study or within 30 days of the last dose ([3]; all secondary to disease progression, considered unrelated to study drug): Seven
- Discontinuations because of drug-related AEs ([3]; of the patients discontinued because of AEs): 3 patients
- PD as best response (Efficacy: tumor response; 48 patients evaluable for tumor response, RECIST): 27%
- Patients alive (censored) at time of analysis (Efficacy: tumor response; ITT population (n = 53)): 87%
- Patients who had died by the time of analysis (Efficacy: tumor response; ITT population (n = 53)): 13%
- Median PFS (Efficacy: tumor response; ITT population (n = 53), 95% CI 2.8–6.4 months): 4.1 months
- Median overall survival (Efficacy: tumor response; ITT population (n = 53), censored data): not estimable
- Patients reporting cardiac ischemia/infarction AEs ([4]; RCC phase III, patients who crossed over from placebo to sorafenib): 1.4%
- Incidence of treatment-emergent cardiac ischemia/infarction AEs ([4]; randomized phase III HCC study, placebo […]): 2.7%
- Incidence of treatment-emergent cardiac ischemia/infarction AEs ([4]; randomized phase III RCC study, placebo 0.4%): 2.9%
- Overall rate of CHF [4, 11]: 1.6%
- Overall rate of MI [4, 11]: 1.5%
- Treatment-emergent hypertension [4, 11]: 18.6%
- Incidence of ≥10 LVEF(%) reduction [5]: 5%
